pEC50: −log10 of the molar value. Calls of active or inactive are those of the source. The calls are words filed in the database; no cut-off is given here.
Columns and labels:
[1] = biological target: T1, Hydroxycarboxylic acid receptor 3 (Homo sapiens, UniProt P49019); assay: Agonist activity at human GPR109b expressed in human adipocytes assessed as decrease in intracellular cAMP level by HTRF assay; assay type: functional, cell-based; conditions: for EC50: read-out: Log EC50 (converted); for pEC50: read-out: EC50
T1 sequence (P49019 whole entry): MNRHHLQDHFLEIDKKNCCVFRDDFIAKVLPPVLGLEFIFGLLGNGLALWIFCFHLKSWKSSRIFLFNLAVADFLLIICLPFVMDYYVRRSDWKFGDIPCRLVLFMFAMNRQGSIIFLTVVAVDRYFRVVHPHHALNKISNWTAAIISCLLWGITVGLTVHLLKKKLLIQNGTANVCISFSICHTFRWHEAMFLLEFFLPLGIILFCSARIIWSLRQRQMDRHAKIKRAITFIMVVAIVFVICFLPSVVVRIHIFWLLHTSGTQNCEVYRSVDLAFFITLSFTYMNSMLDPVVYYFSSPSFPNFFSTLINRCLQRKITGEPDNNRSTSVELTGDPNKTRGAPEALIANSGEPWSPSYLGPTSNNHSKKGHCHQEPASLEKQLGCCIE
Method in brief: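 Whole-cell cAMP Dynamic2 HTRF assay at GPR109b. Results are given as pEC50, the negative log of molar EC50, with log SD errors and n in parentheses. Compounds with no response are marked not active. Efficacy is judged relative to niacin.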

[2] = biological target: T1, Hydroxycarboxylic acid receptor 3; assay: Agonist activity at human GPR109b […] assessed as decrease in intracellular cAMP level upto 50 uM by HTRF assay; assay type: functional, cell-based
Rattus norvegicus [3] = assay: Reduction in 4-fluoro-5-methyl-pyrazole-3-carboxylic acid-induced plasma free fatty acid level in fasted male Sprague-Dawley rat at 1 mg/kg; assay type: functional, organism-based; set-up: dose 1 mg/kg
Method in brief: (§1)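 Fasted male Sprague–Dawley rats dosed orally at 0.1, 1 or 10 mg/kg. Plasma free fatty acid levels are followed over time, with 10 mg/kg oral niacin as the comparator.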

Mus musculus = assay: Effect on cutaneous flushing response in C57BL/6 mouse at 100 mg/kg; assay type: functional, organism-based; set-up: dose 100 mg/kg
Method in brief: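 Male C57 Bl/6 mice given 100 mg/kg. Cutaneous vasodilation is measured as a surrogate for flushing.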

Rattus norvegicus [4] = assay: Reduction in 4-fluoro-5-methyl-pyrazole-3-carboxylic acid-induced plasma free fatty acid level in fasted male Sprague-Dawley rat at 10 mg/kg; assay type: functional, organism-based; set-up: dose 10 mg/kg; method in brief: as §1

SMILES	Activity [1]	Activity [2]	other results
CCCCCc1cc(C(=O)O)[nH]n1			EC50 [1]: 18.6 µM
O=C(O)c1n[nH]c(C2CC2)c1F	inactive	inactive	
O=C(O)c1cc(C2CCC2)n[nH]1	inactive	inactive	
Cc1[nH]nc(C(=O)O)c1Cl	inactive	inactive	
CCCCc1[nH]nc(-c2nnn[nH]2)c1F	inactive	inactive	
CC(C)c1cc(-c2nnn[nH]2)n[nH]1		inactive	
O=C(O)c1cccnc1 [NIACIN]			EC50 [1]: 75.9 µM
CCCCc1cc(-c2nnn[nH]2)n[nH]1			EC50 [1]: 7.59 µM
Cc1[nH]nc(-c2nnn[nH]2)c1F	inactive	inactive	
CC(C)c1cc(C(=O)O)n[nH]1			EC50 [1]: 41.7 µM
CCc1[nH]nc(-c2nnn[nH]2)c1F			EC50 [1]: 12.3 µM
c1c(-c2nnn[nH]2)n[nH]c1C1CC1			pEC50 [1]: 5.44; EC50 [1]: 3.24 µM
CCc1[nH]nc(C(=O)O)c1F	inactive	inactive	
O=C(O)c1cc[nH]n1	inactive	inactive	
CCc1cc(C(=O)O)[nH]n1	inactive	inactive	
c1cc(-c2nnn[nH]2)n[nH]1		inactive	
CCCCc1[nH]nc(C(=O)O)c1F	inactive	inactive	
CCc1[nH]nc(C(=O)O)c1C	inactive	inactive	
CCCc1cc(-c2nnn[nH]2)n[nH]1			pEC50 [1]: 3.07; EC50 [1]: 0.724 µM
CCCCc1cc(C(=O)O)n[nH]1			EC50 [1]: 11.7 µM
Cc1[nH]nc(C(=O)O)c1F	inactive	inactive	Activity (Rattus norvegicus [3]): Active; Activity (Mus musculus): Active; Activity (Rattus norvegicus [4]): Active
CCCCc1[nH]nc(C(=O)O)c1Br	inactive	inactive	

More lines, main results first:

Activity [1]	Activity [2]	SMILES	other results
inactive	inactive	Fc1c(-c2nnn[nH]2)n[nH]c1C1CC1	
inactive	inactive	O=C(O)c1cc(C2CC2)n[nH]1	
	inactive	Cc1cc(-c2nnn[nH]2)n[nH]1	
inactive	inactive	Cc1cc(C(=O)O)n[nH]1	
inactive	inactive	CCCc1cc(C(=O)O)n[nH]1	
